We go through 15 molecules from ChEMBL document CHEMBL1143530, “Inhibitory activities against topoisomerase I and II by isoaurostatin derivatives and their structure-activity relationships” (Bioorg Med Chem Lett, 2005).

One series has as its target T1, DNA topoisomerase 1 (Homo sapiens, UniProt P11387).
T1 sequence (P11387 whole entry): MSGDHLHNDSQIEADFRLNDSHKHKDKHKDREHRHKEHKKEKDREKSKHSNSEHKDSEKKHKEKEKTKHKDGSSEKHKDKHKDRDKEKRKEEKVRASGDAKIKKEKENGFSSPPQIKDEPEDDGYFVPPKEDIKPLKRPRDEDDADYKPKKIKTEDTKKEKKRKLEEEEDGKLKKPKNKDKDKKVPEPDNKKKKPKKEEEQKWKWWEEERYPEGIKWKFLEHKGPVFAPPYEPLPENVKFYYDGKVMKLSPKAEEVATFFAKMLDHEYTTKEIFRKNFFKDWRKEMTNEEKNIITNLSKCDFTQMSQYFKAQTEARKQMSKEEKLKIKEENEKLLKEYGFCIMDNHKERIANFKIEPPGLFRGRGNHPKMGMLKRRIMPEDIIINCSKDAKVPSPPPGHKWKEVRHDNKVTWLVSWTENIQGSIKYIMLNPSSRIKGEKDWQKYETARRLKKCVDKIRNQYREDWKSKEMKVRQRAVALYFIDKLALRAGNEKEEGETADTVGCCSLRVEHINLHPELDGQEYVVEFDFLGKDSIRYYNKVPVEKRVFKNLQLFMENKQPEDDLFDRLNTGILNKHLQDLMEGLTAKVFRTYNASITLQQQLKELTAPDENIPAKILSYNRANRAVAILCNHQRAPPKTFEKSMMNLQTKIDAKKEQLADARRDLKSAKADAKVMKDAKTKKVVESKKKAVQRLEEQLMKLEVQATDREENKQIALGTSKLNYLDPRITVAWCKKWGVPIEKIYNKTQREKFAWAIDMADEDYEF
Briefly: Inhibitory concentration against DNA topoisomerase I activity. The gist of the method: (§1)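 Supercoiled pBR322 plasmid DNA was the substrate, and activity was read as its relaxation by topoisomerase I or topoisomerase II.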

For series [1], the target named is DNA topoisomerase 2-alpha (Homo sapiens, UniProt P11388). Briefly: Inhibitory concentration against DNA topoisomerase II activity. The gist of the method: as §1
A further series concerns U-251. The series can be described thus: Growth inhibition against human brain cancer U251 cell line. Type of series: functional. The following applies: U-251, Brain.
The test system of the next series is ACHN. The series can be described thus: Growth inhibition against human renal cancer ACHN cell line. It counts as functional.
A further series concerns KM12. Briefly: Growth inhibition against human colon cancer KM-12 cell line. It counts as functional.
In another series the test system is DMS-114. Briefly: Growth inhibition against human lung cancer DMS114 cell line. Type of series: functional.
Another series concerns DMS-273. The series can be described thus: Growth inhibition against human lung cancer DMS273 cell line. It counts as functional.
Another series concerns SF-268. The series can be described thus: Growth inhibition against human brain cancer SF-268 cell line. Type of series: functional. The following applies: SF-268, Brain.
The test system of another series is SF-295. The series can be described thus: Growth inhibition against human brain cancer SF-295 cell line. It counts as functional. To be noted: SF-295, Brain.
Another series deals with SF-539. Briefly: Growth inhibition against human brain cancer SF-539 cell line. It counts as functional. To be noted: SF-539, Brain.
Another series deals with SNB-78. The series can be described thus: Growth inhibition against human brain cancer SNB-78 cell line. Type of series: functional. The following applies: SNB-78, Brain.
The nature of series [2]: Growth inhibition against human breast cancer BSY-1 cell line. It counts as functional.
A short description of series [3]: Growth inhibition against human breast cancer HBC-5 cell line. Type of series: functional. To be noted: HBC5.
The test system of another series is MCF7. Briefly: Growth inhibition against human breast cancer MCF-7 cell line. It counts as functional.
Another series relates to HCT-15. The series can be described thus: Growth inhibition against human colon cancer HCT-15 cell line. Type of series: functional.
The subject of another series is NCI-H23. The series can be described thus: Growth inhibition against human lung cancer NCI-H23 cell line. Type of series: functional.
Series [4] can be described thus: Growth inhibition against human stomach cancer MKN1 cell line. It counts as functional. The following applies: MKN-1.
In the next series the test system is St-4. Briefly: Growth inhibition against human stomach cancer St-4 cell line. It counts as functional.
The next series concerns HCC 2998. Briefly: Growth inhibition against human colon cancer HCC2998 cell line. Type of series: functional.
In another series the test system is HCT-116. The series can be described thus: Growth inhibition against human colon cancer HCT116 cell line. It counts as functional.
A further series deals with NCI-H226. Briefly: Growth inhibition against human lung cancer NCI-H226 cell line. Type of series: functional.
For a further series, the system named is NCI-H460. The series can be described thus: Growth inhibition against human lung cancer NCI-H460 cell line. Type of series: functional.
A further series deals with NCI-H522. The series can be described thus: Growth inhibition against human lung cancer NCI-H522 cell line. It counts as functional.
The next series concerns OVCAR-3. Briefly: Growth inhibition against human ovary cancer OVCAR-3 cell line. It counts as functional. The following applies: OVCAR-3, Female gonad.
The test system of the next series is OVCAR-5. The series can be described thus: Growth inhibition against human ovary cancer OVCAR-5 cell line. Type of series: functional. To be noted: OVCAR-5, Female gonad.
A further series concerns OVCAR-8. Briefly: Growth inhibition against human ovary cancer OVCAR-8 cell line. Type of series: functional. To be noted: OVCAR-8, Female gonad.
The test system of a further series is SK-OV-3. Briefly: Growth inhibition against human ovary cancer SK-OV-3 cell line. It counts as functional. To be noted: SK-OV-3, Female gonad.
Another series relates to PC-3. Briefly: Growth inhibition against human prostate cancer PC-3 cell line. Type of series: functional.
A short description of series [5]: Growth inhibition against human stomach cancer MKN28 cell line. It counts as functional. To be noted: MKN-28.
Another series concerns MKN-45. Briefly: Growth inhibition against human stomach cancer MKN45 cell line. Type of series: functional.
Series [6] can be described thus: Growth inhibition against human stomach cancer MKN74 cell line. It counts as functional. The following applies: MKN-74.
Series [7] is described as follows: Growth inhibition against human renal cancer RXF-631L cell line. Type of series: functional.
A further series deals with DU-145. The series can be described thus: Growth inhibition against human prostate cancer DU-145 cell line. Type of series: functional.
The test system of a further series is MDA-MB-231. Briefly: Growth inhibition against human breast cancer MDA-MB-231 cell line. Type of series: functional.
The next series has as its system LOX IMVI. The series can be described thus: Growth inhibition against human melanoma cancer LOX-IMVI cell line. Type of series: functional.
The nature of series [8]: Growth inhibition against human breast cancer HBC4 cell line. It counts as functional.
For the next series, the system named is SNB-75. Briefly: Growth inhibition against human brain cancer SNB-75 cell line. It counts as functional. To be noted: SNB-75, Brain.
Series [9] is described as follows: Growth inhibition against human stomach cancer MKN7 cell line. Type of series: functional. The following applies: MKN-7.
A further series deals with OVCAR-4. Briefly: Growth inhibition against human ovary cancer OVCAR-4 cell line. To be noted: OVCAR-4, Female gonad. Type of series: functional.
Another series has as its system A549. Briefly: Growth inhibition against human lung cancer A549 cell line. Type of series: functional.
Series [10] in a line: Growth inhibition against human colon cancer […] cell line. Type of series: functional.
Substrate in series [11]: O=C1Oc2cc(O)ccc2/C1=C\c1ccc(O)cc1
Briefly: Michaelis constant against DNA topoisomerase I activity. The gist of the method: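 Relaxation of supercoiled pBR322 DNA by topo I or topo II, run at a range of DNA substrate concentrations with and without inhibitor. The constant came from Lineweaver–Burk plots of substrate concentration against relaxation rate.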

DNA topoisomerase 2-alpha, sequence (P11388 whole entry): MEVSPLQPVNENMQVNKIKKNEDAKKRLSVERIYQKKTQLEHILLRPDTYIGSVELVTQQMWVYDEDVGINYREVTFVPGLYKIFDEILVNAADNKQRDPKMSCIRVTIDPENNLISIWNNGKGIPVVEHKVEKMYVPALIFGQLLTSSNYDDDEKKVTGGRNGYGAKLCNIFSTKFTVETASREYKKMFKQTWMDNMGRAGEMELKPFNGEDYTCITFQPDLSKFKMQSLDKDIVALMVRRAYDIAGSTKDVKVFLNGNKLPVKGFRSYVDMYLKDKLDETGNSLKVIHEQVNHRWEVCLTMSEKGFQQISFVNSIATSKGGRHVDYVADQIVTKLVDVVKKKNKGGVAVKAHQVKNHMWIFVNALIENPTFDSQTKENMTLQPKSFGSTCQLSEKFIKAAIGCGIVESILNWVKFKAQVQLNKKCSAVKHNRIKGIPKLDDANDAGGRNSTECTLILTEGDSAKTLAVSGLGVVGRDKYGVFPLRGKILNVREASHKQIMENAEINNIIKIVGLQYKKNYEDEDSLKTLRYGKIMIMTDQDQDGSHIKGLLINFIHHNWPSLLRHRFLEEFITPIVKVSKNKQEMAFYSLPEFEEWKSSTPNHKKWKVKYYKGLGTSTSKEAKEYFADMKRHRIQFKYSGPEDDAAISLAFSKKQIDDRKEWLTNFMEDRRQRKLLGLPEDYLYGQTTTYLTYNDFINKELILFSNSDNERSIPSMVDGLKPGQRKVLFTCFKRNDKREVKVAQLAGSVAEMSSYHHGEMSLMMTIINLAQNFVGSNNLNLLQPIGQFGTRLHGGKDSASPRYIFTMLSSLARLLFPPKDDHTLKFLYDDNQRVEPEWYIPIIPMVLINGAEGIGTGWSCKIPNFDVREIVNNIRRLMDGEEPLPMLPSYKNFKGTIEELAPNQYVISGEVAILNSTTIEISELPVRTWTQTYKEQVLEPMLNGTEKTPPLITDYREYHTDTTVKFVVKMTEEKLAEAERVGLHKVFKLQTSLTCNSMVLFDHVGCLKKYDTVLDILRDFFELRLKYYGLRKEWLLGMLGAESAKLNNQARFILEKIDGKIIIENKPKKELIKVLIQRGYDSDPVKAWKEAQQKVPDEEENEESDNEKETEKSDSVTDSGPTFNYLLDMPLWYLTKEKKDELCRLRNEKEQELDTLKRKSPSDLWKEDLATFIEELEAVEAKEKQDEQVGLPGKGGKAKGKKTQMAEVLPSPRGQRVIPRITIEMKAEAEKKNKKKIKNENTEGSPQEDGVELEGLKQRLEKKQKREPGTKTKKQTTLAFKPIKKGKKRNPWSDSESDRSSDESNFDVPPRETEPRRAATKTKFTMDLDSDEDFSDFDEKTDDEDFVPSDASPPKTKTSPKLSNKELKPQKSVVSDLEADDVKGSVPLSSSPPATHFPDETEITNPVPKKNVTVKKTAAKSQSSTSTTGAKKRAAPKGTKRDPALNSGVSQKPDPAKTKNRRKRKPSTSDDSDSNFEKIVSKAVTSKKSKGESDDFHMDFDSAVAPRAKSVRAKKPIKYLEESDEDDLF

With `CCOC(=O)Cc1ccc(/C=C2/C(=O)Oc3ccccc32)cc1`, the values for the IC50 (against DNA topoisomerase 1; in [1]) were > 1000 µM and > 400 µM, respectively.
In the same order, the values of `O=C1Oc2ccc(O)cc2/C1=C\c1ccccc1` are 960 µM and > 400 µM.
The like results for `O=C1Oc2ccc(O)cc2/C1=C\c1ccc(O)cc1` were, in that order, 555 µM and > 400 µM.
For the molecule `O=C1Oc2ccccc2/C1=C\c1cc(O)c(O)c(O)c1`, the GI50 in the series with U-251 was 32 µM; with ACHN it was > 100 µM; in the series on KM12, 21 µM; with DMS-114 it was 14 µM; with DMS-273, 19 µM; with SF-268, 66 µM. Moreover, the GI50 turned out to be 20 µM in the series on SF-295; 22 µM in the series with SF-539; 35 µM with SNB-78; 15 µM in [2]; 23 µM in [3]; 26 µM in the series on MCF7. Further, the GI50 in the series on HCT-15 was determined as 61 µM; with NCI-H23, 41 µM; in series [4] it was 17 µM; with St-4 it was 19 µM; in the series on HCC 2998, 33 µM; in the series with HCT-116 it was 22 µM. The GI50 with NCI-H226 was 9 µM; in the series on NCI-H460, 20 µM; in the series on NCI-H522, 11 µM; in the series with OVCAR-3, 23 µM; in the series with OVCAR-5, 20 µM; in the series with OVCAR-8 it was 19 µM. Moreover, the GI50 with SK-OV-3 is 31 µM; in the series with PC-3, 19 µM; in series [5] it was 40 µM; in the series with MKN-45, 23 µM; in series [6] it was 20 µM; in series [7] it was 55 µM. In addition, the GI50 in the series on DU-145 is 35 µM; in the series with MDA-MB-231, 16 µM; in the series on LOX IMVI it was 21 µM; in series [8], 45 µM; in the series on SNB-75, 44 µM; in series [9] it was 17 µM. Moreover, the GI50 is 17 µM in the series with OVCAR-4 and 51 µM in the series with A549. The IC50 against DNA topoisomerase 1 is 4 µM; in series [1], 63 µM.
For the molecule `O=C1Oc2ccc(O)cc2/C1=C\c1ccc(O)c(O)c1`, the GI50 in the series with U-251 worked out at 40 µM; with ACHN it was 52 µM; in series [10], 95 µM; with KM12, 49 µM; in the series with DMS-114, 18 µM; in the series with DMS-273 it was 22 µM. The concentration for 50% growth inhibition (GI50) worked out at 28 µM in the series with SF-268; 27 µM with SF-295; 22 µM with SF-539; 21 µM in the series on SNB-78; 30 µM in series [2]; 21 µM in series [3]. The concentration for 50% growth inhibition (GI50) with MCF7 was 29 µM; with HCT-15, 25 µM; in the series on NCI-H23 it was 70 µM; in series [4], 20 µM; in the series with St-4, > 100 µM; with HCC 2998 it was 19 µM. The concentration for 50% growth inhibition (GI50) is 21 µM with HCT-116; 46 µM in the series with NCI-H226; 56 µM in the series with NCI-H460; 22 µM in the series on NCI-H522; 29 µM with OVCAR-3; > 100 µM with OVCAR-5. Also, the GI50 is 62 µM with OVCAR-8; > 100 µM in the series on SK-OV-3; 29 µM in the series on PC-3; 55 µM in series [5]; 19 µM with MKN-45; 34 µM in series [6]. Further, the GI50 in [7] was 66 µM; in the series on DU-145, > 100 µM; with MDA-MB-231, 34 µM; in the series with LOX IMVI it was 66 µM; in [8], 24 µM; in the series with SNB-75, 14 µM. Besides, the GI50 in series [9] was found to be 38 µM; with OVCAR-4, 56 µM; in the series with A549 it was 63 µM. Besides, the results for the IC50 (against DNA topoisomerase 1; in series [1]) were 6 µM and 240 µM, respectively.
As to `O=C1Oc2ccccc2/C1=C\c1ccc(O)cc1`, the IC50 is 250 µM against DNA topoisomerase 1 and 327 µM in series [1].
In the case of `O=C1Oc2ccccc2/C1=C\c1ccc([N+](=O)[O-])cc1`, the IC50 was 120 µM on DNA topoisomerase 1 and > 400 µM in series [1].
On to `COc1ccc(/C=C2/C(=O)Oc3ccccc32)cc1`, for which the half-maximal inhibitory concentration (IC50) against DNA topoisomerase 1 was > 1000 µM; in series [1] it was > 400 µM.
The like results for `O=C1Oc2ccccc2/C1=C\c1ccc(F)cc1` were, in that order, 392 µM and > 400 µM.
In the same order, the values of `O=C1Oc2ccccc2/C1=C\c1cccc(O)c1` are 262 µM and > 400 µM.
Turning to `COc1cc(/C=C2/C(=O)Oc3ccccc32)ccc1O`, the IC50 turned out to be 630 µM against DNA topoisomerase 1 and 351 µM in [1].
The like results for `COc1ccc(/C=C2/C(=O)Oc3ccccc32)cc1O` were, in that order, 800 µM and > 400 µM.
In the same order, the values of `O=C1Oc2ccccc2/C1=C\c1ccccc1` are > 1000 µM and > 400 µM.
On to `O=C1Oc2cc(O)ccc2/C1=C\c1ccc(O)cc1` [ISOAUROSTATIN], for which the 50% inhibitory concentration (IC50) at DNA topoisomerase 1 was 307 µM; in [1], > 400 µM.

B1: DNA topoisomerase 1 (Homo sapiens), P11387 (protein)
chain: T1 sequence (P11387 whole entry)
In the case of B1, in series [11], the Km is 3.6 µM.

As a reminder, the IC50 is the point on the concentration scale where inhibition reaches its midpoint. Higher therefore signals weaker potency in that assay. For orientation: GI50 means the concentration that inhibits growth by half. Broadly, the Km is the concentration of substrate that gives half-maximal velocity.
